# Rows were chosen to be rich in hits. Some 5.4% of all compounds tested hit in one or more screens of this group.
# PostGolgi ctrl = yeast control strain growth, post-Golgi counter-screen; efflux-deficient yeast background strain, growth absorbance A615, 16 h; hit rate 5% among 98,000; inhibition, % at 10 µM
# PostGolgi yeast = growth inhibition of a yeast mutant, post-Golgi transport screen | post-Golgi transport phenotypic cell assay | inhibition, % at 10 µM | hit rate 0.9% among 98,000 | AID 739;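 further: yeast cells grown in 1536-well plates; yeast grown about 18 h at 30C before absorbance read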
# HePTP inhibitor = human HePTP phosphatase inhibition. P35236. recombinant HePTP phosphatase activity, OD absorbance. inhibition, % at 20 µM. hit rate 0.64% among 110,000; in the data active means inhibition above about 50%;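 further: plate controls were vehicle for no effect and reference inhibitor for full effect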
# Ecoli tolC = growth inhibitors of E. coli BW25113 tolC mutant. AID 573. hit rate 2.2% among 65,000. OD615. growth inhibition, % at 10 µM (by protocol);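 active means growth inhibition at or above a cutoff equal to the mean over every tested compound plus 3 SD, cut at about 60% in these data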;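 further: growth measured after 20 h incubation at 37 °C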
#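 signal = optical density read at 615 nm | test system = E. coli ΔtolC::kan strain BW25113 | timing = 20 h compound exposure of bacteria at 37 °C | buffer or medium = LB medium plus 50 µg/mL kanamycin | compound dosing = 10 µM final, single dose | evaluation = % inhibition of E. coli growth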
# E coli WT exp = growth inhibitors of E. coli BW25113 wild type; OD600 absorbance; growth inhibition, % at 100 µM; hit rate 0.15% among 98,000;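 active means growth inhibition above about 50% at one test dose, limit read from the data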;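 further: growth measured after 20 h incubation at 37 °C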
# PLAP act = human PLAP activation. P05187. purified PLAP enzyme, luminescent substrate read-out; active compounds read high. activation fold at 20 µM. hit rate 1.2% among 96,000. AID 696; in the data active means activation fold above about 2
# Target sequence (P05187 whole entry, looked up): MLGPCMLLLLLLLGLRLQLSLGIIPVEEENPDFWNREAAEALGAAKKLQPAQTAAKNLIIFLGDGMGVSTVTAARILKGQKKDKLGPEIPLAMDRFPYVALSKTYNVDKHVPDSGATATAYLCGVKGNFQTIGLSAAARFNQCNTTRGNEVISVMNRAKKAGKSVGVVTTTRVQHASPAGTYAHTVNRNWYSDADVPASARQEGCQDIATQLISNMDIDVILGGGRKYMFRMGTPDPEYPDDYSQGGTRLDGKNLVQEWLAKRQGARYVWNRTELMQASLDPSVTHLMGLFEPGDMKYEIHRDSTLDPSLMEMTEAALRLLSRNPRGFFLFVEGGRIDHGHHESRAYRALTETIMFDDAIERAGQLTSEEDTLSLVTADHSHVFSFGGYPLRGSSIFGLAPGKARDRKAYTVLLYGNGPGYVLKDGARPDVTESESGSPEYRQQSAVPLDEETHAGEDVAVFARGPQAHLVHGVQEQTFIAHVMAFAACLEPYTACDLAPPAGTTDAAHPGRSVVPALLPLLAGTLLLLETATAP
# The depositor's hits bear a star; nt = no result given; ! = not confirmed by another sample. Unless noted, no stated cut-off is given here; in the data, active means inhibition above about 30%; inactive means the rest.
SMILES,PostGolgi ctrl,PostGolgi yeast,HePTP inhibitor,Ecoli tolC,E coli WT exp,PLAP act
CCOC(=O)Cc1csc(NC(=O)c2cc3c(s2)CCCC3)n1,9,-16,nt,nt,-5,0.9
c1ccc(-c2ccc(OCCCn3cncn3)cc2)cc1,89*,97*,2,3,3,1
Cc1ccc(-c2cc(C(=O)NCCN3CCOCC3)no2)cc1,30*,-5,-10,-16,4,1.1
CCOC(=O)N1CCN(CC(=O)Nc2c(C(=O)OC)[nH]c3ccc(Cl)cc23)CC1,13,6,-5,86*,0,1.6
Fc1ccc(Br)cc1C1C=C(c2ccc(Br)s2)Nc2ncnn21 (stereo not given),4,3,1,69*,-13,1.2
O=C1c2ccccc2C(=O)N1CCCCN(C(=O)c1cccc([N+](=O)[O-])c1)c1ccc(Cl)cc1,18,5,nt,nt,-6,1.1
CCOc1ccccc1/C=C/C(=O)c1cccc(Br)c1,nt,nt,11,nt,nt,nt
Cc1cc(NC(=O)c2ccc(C(C)(C)C)cc2)ccc1NC(=O)c1ccccc1,nt,nt,9,nt,nt,nt
Cc1nnc(SCC(=O)N2CC(=O)Nc3ccccc32)n1C,-12,4,nt,nt,2,0.9
COc1cc(CNCCc2ccccc2)ccc1OCc1ccc(Cl)nc1,39*,18,nt,nt,1,1.8
Cc1cccc(N=Cc2ccc([N+](=O)[O-])s2)c1,nt,nt,-9,nt,nt,nt
Cc1ccc(C2(c3ccc(C)cc3)CC2C(=O)Nc2ccccc2[N+](=O)[O-])cc1 (stereo not given),nt,nt,14,nt,nt,nt
Cc1ccccc1OCC(=O)NNC(=S)NC(=O)c1ccco1,53*,38*,nt,nt,23,1.1
O=C(C1CCN(S(=O)(=O)c2ccc(Br)s2)CC1)N1CCc2ccccc21,52*,-7,0,14,-12,0.9
COC(=O)c1c(N)sc(C(=O)Nc2ccccc2OC)c1C,nt,nt,66*,nt,nt,nt
CCCn1c(CN(Cc2ccccc2)Cc2ccccc2)nc2c1c(=O)n(C)c(=O)n2C,29,-7,6,65*,2,1.6
O=C(NC(Nc1ccccc1Cl)C(=O)c1ccccc1)c1ccco1 (stereo not given),nt,nt,-7,nt,nt,nt
COC(=O)/C=C(\C)NCCN/C(C)=C/C(=O)OC,nt,nt,105*,nt,nt,nt
CCc1ccc(C2CC(=O)N3CN(c4ccccc4)CSC3=C2C#N)cc1 (stereo not given),11,-3,8,3,7,1
O=C(O)c1ccc2c(c1)C(=O)N(c1cc(C(=O)O)ccc1Br)C2=O,30*,-4,-4,0,4,1
O=C(Nc1ccccc1F)c1ccc2nc(N3C(=O)CCC3=O)sc2c1,44*,0,nt,nt,-1,1.1
Cc1cccc(Nc2nc(N3CCCC3)nc(N3CCCC3)n2)c1,38*,2,nt,nt,-1,0.9
O=C1NC(=O)N(c2ccccc2F)C(=O)/C1=C/c1ccc(I)o1,nt,nt,67*,nt,nt,nt
COc1ccc(C(=O)NNC(=O)CSc2nnc(COc3ccccc3)n2C)cc1,4,-13,nt,nt,9,2*
COc1cccc(OCCCCCCN2CCOCC2)c1,21,45*,nt,nt,-1,1.7
SMILES,PostGolgi ctrl,PostGolgi yeast,HePTP inhibitor,Ecoli tolC,E coli WT exp,PLAP act
CCCn1nc(NC(=O)c2cccs2)c2cc3ccccc3nc21,11,18,nt,nt,3,1.1
CCC(C(=O)N1CCN(c2cccc(Cl)c2)CC1)c1ccccc1 (stereo not given),12,-18,3,100*,-6,1.1
COc1ccc(Cl)cc1C(=O)Nc1ccccc1Br,nt,nt,9,nt,nt,nt
CC(=O)c1cccc(NC(=O)c2ccco2)c1,7,-1,2,-11,7,0.9
CCOC(=O)C1CCN(C(=O)Cc2cccs2)CC1,36*,-4,5,-9,4,0.9
CCc1ccc(-n2nnnc2SCC(=O)NNC(=O)c2ccco2)cc1,-1,-1,nt,nt,2,2.3*
CN(C)S(=O)(=O)c1ccc(C(=O)Nc2nc(-c3ccccc3)c(-c3ccccc3)s2)cc1,nt,nt,7,nt,nt,nt
c1ccc2c(c1)ncn2CCN1CCCCC1,nt,nt,2,nt,nt,nt
CCOC(=O)Cc1csc(NC(=O)c2csc3c2CCCC3)n1,2,-15,9,64*,-36,1
Cc1csc(SCC(=O)Nc2sc3c(c2C#N)CCC3)n1,32*,29,nt,nt,-10,1.1
CC1(C)[N+]([O-])=C2C(=[N+]([O-])C1(C)C)c1ccccc1/C2=N\O,3,-7,7,-7,-2,1
O=C(NNc1ccc(F)cc1)C(O)(c1ccccc1)c1ccccc1,nt,nt,2,nt,nt,nt
CCOC(=O)CSc1nnnn1-c1cc(OC)c(Cl)cc1OC,3,5,1,-18,-2,1
O=C(c1cc(C2CC2)on1)N1CCN(C(c2ccccc2)c2ccccc2)CC1,13,4,10,65*,-4,1.1
Cc1ccc(-c2nc(CSCC(=O)NCCN3CCN(Cc4ccccc4)CC3)c(C)o2)cc1,38*,2,nt,12,10,1.4
CCn1c(SCC(=O)OC2CCCCC2)nc2ccccc2c1=O,14,-6,6,72*,12,1.2
O=C(Nc1ccc(-c2nc3ccccc3[nH]2)cc1)c1cccc(Br)c1,nt,nt,102*,nt,nt,nt
COc1ccc(C(=O)N(Cc2nc(-c3ccc(C)cc3)no2)C(C)C)cc1OC,7,1,3,6,3,1.5
CC1CCCC(NS(=O)(=O)c2ccc3c(c2)OCCO3)C1C (stereo not given),55*,-7,-3,45,8,0.9
COc1cccc(-n2nnnc2S(C)(=O)=O)c1,30*,17,nt,nt,33,0.9
CCOc1cc(/C=C\[N+](=O)[O-])ccc1OCC(=O)Nc1ccccc1C,7,39*,nt,nt,-1,1.1
O=C(NC(=S)Nc1cccc(Cl)c1N1CCCCC1)c1ccco1,37*,22,nt,nt,-5,1.2
O=C(CN1C(=O)S/C(=C/c2ccccc2F)C1=O)Nc1ccc(O)cc1,nt,nt,-8,nt,nt,nt
COc1ccc(CNc2nc3c(c(C(F)(F)F)n2)CCCCC3)cc1,39*,-6,9,50,-5,0.8
O=C(Nc1cccc2ccccc12)c1cc(-c2ccco2)nc2ccccc12,nt,nt,102*,nt,nt,nt
SMILES,PostGolgi ctrl,PostGolgi yeast,HePTP inhibitor,Ecoli tolC,E coli WT exp,PLAP act
CCOC(=O)N1CCC2(CC1)C(C#N)=C(N)Oc1n[nH]c(C)c12,19,-1,nt,nt,0,1.4
O=S(=O)(Nc1ccc(S(=O)(=O)N2CCOCC2)cc1)c1ccc(Br)cc1,nt,nt,9,nt,nt,nt
CN(C)c1ccc(/C=N/NC(=O)c2cc(-c3ccc4ccccc4c3)n[nH]2)cc1,nt,nt,4,nt,nt,nt
Cc1ccc(S(=O)(=O)Cc2ccc(C(=O)NCc3ccc4c(c3)OCO4)o2)cc1,34*,-6,0,-5,4,1.3
O=C(NNc1nc2ccccc2s1)c1ccc(Br)cc1,nt,nt,-8,nt,nt,nt
N#CC1=C(SCC(=O)NC2CC2)NC(=O)C(C#N)C12CCCCC2 (stereo not given),4,2,-4,7,1,1.2
COc1ccc(N(CC(=O)NCc2ccccc2)S(=O)(=O)c2c(C)nn(C)c2C)cc1,9,1,nt,nt,0,1.1

# Screening data as filed in PubChem.
